Reference: ChEMBL document CHEMBL4814057, “4-4-(Anilinomethyl)-3-[4-(trifluoromethyl)phenyl]-1H-pyrazol-1-ylbenzoic acid derivatives as potent anti-gram-positive bacterial agents” (Eur J Med Chem, 2021)
≈ marks a conversion by molar mass, not a printed value. Calls of active or inactive are those of the source. The rule behind the calls is not given here.

Legend:
Staphylococcus aureus [1] = test: Antimicrobial activity against methicillin-resistant Staphylococcus aureus ATCC 33592 assessed as bacterial growth inhibitions by CLSI protocol based microdilution method; assay type: functional
Enterococcus faecium = test: Antimicrobial activity against vancomycin-resistant Enterococcus faecium ATCC 700221 assessed as bacterial growth inhibitions by CLSI protocol based microdilution method; assay type: functional
Staphylococcus aureus [2] = test: Antimicrobial activity against antibiotic-resistant Staphylococcus aureus BM-2312 assessed as bacterial growth inhibitions by CLSI protocol based microdilution method; assay type: functional
[3] = test system: Staphylococcus epidermidis; test: Antimicrobial activity against methicillin-resistant Staphylococcus epidermidis ATCC 700296 assessed as bacterial growth inhibitions by CLSI protocol based microdilution method; assay type: functional
Staphylococcus aureus [4] = test: Antimicrobial activity against methicillin-resistant Staphylococcus aureus ATCC 700699 assessed as bacterial growth inhibitions by CLSI protocol based microdilution method; assay type: functional
Enterococcus faecalis = test: Antimicrobial activity against vancomycin-susceptible Enterococcus faecalis ATCC 29212 assessed as bacterial growth inhibitions by CLSI protocol based microdilution method
Staphylococcus aureus [5] = test: Antimicrobial activity against methicillin-susceptible Staphylococcus aureus ATCC 25923 assessed as bacterial growth inhibitions by CLSI protocol based microdilution method; assay type: functional
Bacillus subtilis = test: Antimicrobial activity against Bacillus subtilis ATCC 6623 assessed as bacterial growth inhibitions by CLSI protocol based microdilution method; assay type: functional
Method in brief: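 Broth microdilution starting at 50 µg/ml with 2-fold serial dilutions; run in triplicate.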

Staphylococcus aureus [6] = test: Antimicrobial activity against methicillin-resistant Staphylococcus aureus ATCC 33591 assessed as bacterial growth inhibitions by CLSI protocol based microdilution method; assay type: functional

SMILES | MIC (Staphylococcus aureus [1]) [µg/mL] | MIC (Enterococcus faecium) | MIC (Staphylococcus aureus [2]) [µg/mL] | MIC [3] [µg/mL] | MIC (Staphylococcus aureus [4]) [µg/mL] | MIC (Enterococcus faecalis) | MIC (Staphylococcus aureus [5]) [µg/mL] | MIC (Bacillus subtilis) [µg/mL] | MIC (Staphylococcus aureus [6]) [µg/mL]
O=C(O)c1ccc(-n2cc(CNc3ccc(N4CCOCC4)c(C(F)(F)F)c3)c(-c3ccc(C(F)(F)F)cc3)n2)cc1 | 0.78 (≈ 1.32 µM) | 0.78 µg/mL (≈ 1.32 µM) | 1.56 (≈ 2.64 µM) | 1.56 (≈ 2.64 µM) | 0.78 (≈ 1.32 µM) | 1.56 µg/mL (≈ 2.64 µM) | 0.78 (≈ 1.32 µM) | 0.78 (≈ 1.32 µM) | 0.78 (≈ 1.32 µM)
O=C(O)c1ccc(-n2cc(CNc3cc(C(F)(F)F)ccc3F)c(-c3ccc(C(F)(F)F)cc3)n2)cc1 | 1.56 (≈ 2.98 µM) | 1.56 µg/mL (≈ 2.98 µM) | 0.78 (≈ 1.49 µM) | 3.12 (≈ 5.96 µM) | 0.78 (≈ 1.49 µM) | 6.25 µg/mL (≈ 11.9 µM) | 1.56 (≈ 2.98 µM) | 0.78 (≈ 1.49 µM) | 0.78 (≈ 1.49 µM)
O=C(O)c1ccc(-n2cc(CNc3cc(F)c(F)c(F)c3)c(-c3ccc(C(F)(F)F)cc3)n2)cc1 | 0.78 (≈ 1.59 µM) | 0.78 µg/mL (≈ 1.59 µM) | 0.78 (≈ 1.59 µM) | 1.56 (≈ 3.17 µM) | 0.78 (≈ 1.59 µM) | 1.56 µg/mL (≈ 3.17 µM) | 0.78 (≈ 1.59 µM) | 0.78 (≈ 1.59 µM) | 0.78 (≈ 1.59 µM)
O=C(O)c1ccc(-n2cc(CNc3cccc(C(F)(F)F)c3)c(-c3ccc(C(F)(F)F)cc3)n2)cc1 | 0.78 (≈ 1.54 µM) | 1.56 µg/mL (≈ 3.09 µM) | 1.56 (≈ 3.09 µM) | 1.56 (≈ 3.09 µM) | 0.38 (≈ 0.752 µM) | 6.25 µg/mL (≈ 12.4 µM) | 1.56 (≈ 3.09 µM) | 0.78 (≈ 1.54 µM) | 0.78 (≈ 1.54 µM)
O=C(O)c1ccc(-n2cc(CNc3cc(Cl)cc(Cl)c3)c(-c3ccc(C(F)(F)F)cc3)n2)cc1 | 0.78 (≈ 1.54 µM) | 0.78 µg/mL (≈ 1.54 µM) | 0.78 (≈ 1.54 µM) | 0.78 (≈ 1.54 µM) | 0.78 (≈ 1.54 µM) | 1.56 µg/mL (≈ 3.08 µM) | 0.78 (≈ 1.54 µM) | 0.78 (≈ 1.54 µM) | 0.78 (≈ 1.54 µM)
Cc1ccc(NCc2cn(-c3ccc(C(=O)O)cc3)nc2-c2ccc(C(F)(F)F)cc2)cc1Cl | 0.78 (≈ 1.61 µM) | 0.78 µg/mL (≈ 1.61 µM) | 0.78 (≈ 1.61 µM) | 1.56 (≈ 3.21 µM) | 0.78 (≈ 1.61 µM) | 3.12 µg/mL (≈ 6.42 µM) | 0.78 (≈ 1.61 µM) | 0.78 (≈ 1.61 µM) | 0.78 (≈ 1.61 µM)
O=C(O)c1ccc(-n2cc(CNc3ccccc3)c(-c3ccc(C(F)(F)F)cc3)n2)cc1 | 6.25 (≈ 14.3 µM) | 6.25 µg/mL (≈ 14.3 µM) | 12.5 (≈ 28.6 µM) | 12.5 (≈ 28.6 µM) | 6.25 (≈ 14.3 µM) | 25 µg/mL (≈ 57.2 µM) | 12.5 (≈ 28.6 µM) | 3.12 (≈ 7.13 µM) | 6.25 (≈ 14.3 µM)
O=C(O)c1ccc(-n2cc(CNc3ccc(Cl)c(Cl)c3)c(-c3ccc(C(F)(F)F)cc3)n2)cc1 | 0.78 (≈ 1.54 µM) | 0.78 µg/mL (≈ 1.54 µM) | 0.78 (≈ 1.54 µM) |  | 1.56 (≈ 3.08 µM) |  | 0.78 (≈ 1.54 µM) | 0.78 (≈ 1.54 µM) | 0.78 (≈ 1.54 µM)
O=C(O)c1ccc(-n2cc(CNc3ccc(Cl)cc3)c(-c3ccc(C(F)(F)F)cc3)n2)cc1 | 1.56 (≈ 3.31 µM) | 1.56 µg/mL (≈ 3.31 µM) | 1.56 (≈ 3.31 µM) | 3.12 (≈ 6.61 µM) | 1.56 (≈ 3.31 µM) | 6.25 µg/mL (≈ 13.2 µM) | 1.56 (≈ 3.31 µM) | 0.78 (≈ 1.65 µM) | 1.56 (≈ 3.31 µM)
O=C(O)c1ccc(-n2cc(CNc3ccc(Br)cc3)c(-c3ccc(C(F)(F)F)cc3)n2)cc1 | 1.56 (≈ 3.02 µM) | 0.78 µg/mL (≈ 1.51 µM) | 0.78 (≈ 1.51 µM) | 3.12 (≈ 6.04 µM) | 0.78 (≈ 1.51 µM) | 6.25 µg/mL (≈ 12.1 µM) | 0.78 (≈ 1.51 µM) | 0.78 (≈ 1.51 µM) | 0.78 (≈ 1.51 µM)
O=C(O)c1ccc(-n2cc(CNc3cc(Cl)c(F)cc3F)c(-c3ccc(C(F)(F)F)cc3)n2)cc1 | 1.56 (≈ 3.07 µM) | 1.56 µg/mL (≈ 3.07 µM) | 0.78 (≈ 1.54 µM) | 3.12 (≈ 6.14 µM) | 0.78 (≈ 1.54 µM) | 6.25 µg/mL (≈ 12.3 µM) | 1.56 (≈ 3.07 µM) | 0.78 (≈ 1.54 µM) | 1.56 (≈ 3.07 µM)
O=C(O)c1ccc(-n2cc(CNc3ccc(F)cc3)c(-c3ccc(C(F)(F)F)cc3)n2)cc1 | 12.5 (≈ 27.4 µM) | 6.25 µg/mL (≈ 13.7 µM) | 3.12 (≈ 6.85 µM) | 12.5 (≈ 27.4 µM) | 6.25 (≈ 13.7 µM) | 25 µg/mL (≈ 54.9 µM) | 6.25 (≈ 13.7 µM) | 1.56 (≈ 3.43 µM) | 6.25 (≈ 13.7 µM)
O=C(O)c1ccc(-n2cc(CNc3cccc(Br)c3)c(-c3ccc(C(F)(F)F)cc3)n2)cc1 | 0.78 (≈ 1.51 µM) | 1.56 µg/mL (≈ 3.02 µM) | 0.78 (≈ 1.51 µM) | 3.12 (≈ 6.04 µM) | 1.56 (≈ 3.02 µM) | 6.25 µg/mL (≈ 12.1 µM) | 0.78 (≈ 1.51 µM) | 0.78 (≈ 1.51 µM) | 0.78 (≈ 1.51 µM)
O=C(O)c1ccc(-n2cc(CNc3cccc(Cl)c3F)c(-c3ccc(C(F)(F)F)cc3)n2)cc1 | 1.56 (≈ 3.18 µM) | 0.78 µg/mL (≈ 1.59 µM) | 0.78 (≈ 1.59 µM) |  | 3.12 (≈ 6.37 µM) |  | 1.56 (≈ 3.18 µM) | 0.78 (≈ 1.59 µM) | 1.56 (≈ 3.18 µM)
O=C(O)c1ccc(-n2cc(CNc3cccc(Cl)c3)c(-c3ccc(C(F)(F)F)cc3)n2)cc1 | 1.56 (≈ 3.31 µM) | 0.78 µg/mL (≈ 1.65 µM) | 1.56 (≈ 3.31 µM) | 3.12 (≈ 6.61 µM) | 0.78 (≈ 1.65 µM) | 12.5 µg/mL (≈ 26.5 µM) | 1.56 (≈ 3.31 µM) | 0.78 (≈ 1.65 µM) | 0.78 (≈ 1.65 µM)
O=C(O)c1ccc(-n2cc(CNc3cc(Br)cc(C(F)(F)F)c3)c(-c3ccc(C(F)(F)F)cc3)n2)cc1 | 0.78 (≈ 1.33 µM) | 0.78 µg/mL (≈ 1.33 µM) | 0.78 (≈ 1.33 µM) | 1.56 (≈ 2.67 µM) | 0.78 (≈ 1.33 µM) | 0.78 µg/mL (≈ 1.33 µM) | 0.78 (≈ 1.33 µM) | 0.78 (≈ 1.33 µM) | 3.12 (≈ 5.34 µM)
O=C(O)c1ccc(-n2cc(CNc3cccc(OC(F)(F)F)c3)c(-c3ccc(C(F)(F)F)cc3)n2)cc1 | 0.78 (≈ 1.5 µM) | 0.78 µg/mL (≈ 1.5 µM) | 0.78 (≈ 1.5 µM) | 3.12 (≈ 5.98 µM) | 50 (≈ 95.9 µM) | 3.12 µg/mL (≈ 5.98 µM) | 0.78 (≈ 1.5 µM) | 0.78 (≈ 1.5 µM) | 0.78 (≈ 1.5 µM)
O=C(O)c1ccc(-n2cc(CNc3ccc(Br)c(Cl)c3)c(-c3ccc(C(F)(F)F)cc3)n2)cc1 | 0.78 (≈ 1.42 µM) | 0.78 µg/mL (≈ 1.42 µM) | 0.78 (≈ 1.42 µM) | 0.78 (≈ 1.42 µM) | 0.78 (≈ 1.42 µM) | 1.56 µg/mL (≈ 2.83 µM) | 0.78 (≈ 1.42 µM) | 0.78 (≈ 1.42 µM) | 0.78 (≈ 1.42 µM)
NS(=O)(=O)c1ccc(NCc2cn(-c3ccc(C(=O)O)cc3)nc2-c2ccc(C(F)(F)F)cc2)cc1 | 50 (≈ 96.8 µM) | inactive | 50 (≈ 96.8 µM) | 50 (≈ 96.8 µM) | 0.39 (≈ 0.755 µM) | inactive | 50 (≈ 96.8 µM) | 50 (≈ 96.8 µM) | 50 (≈ 96.8 µM)
O=C(O)c1ccc(-n2cc(CNc3cc(C(F)(F)F)cc(C(F)(F)F)c3)c(-c3ccc(C(F)(F)F)cc3)n2)cc1 | 0.78 (≈ 1.36 µM) | 0.78 µg/mL (≈ 1.36 µM) | 0.78 (≈ 1.36 µM) | 1.56 (≈ 2.72 µM) | 0.78 (≈ 1.36 µM) | 0.78 µg/mL (≈ 1.36 µM) | 0.78 (≈ 1.36 µM) | 0.78 (≈ 1.36 µM) | 0.78 (≈ 1.36 µM)
O=C(O)c1ccc(-n2cc(CNc3ccc(Br)c(C(F)(F)F)c3)c(-c3ccc(C(F)(F)F)cc3)n2)cc1 | 3.12 (≈ 5.34 µM) | 0.78 µg/mL (≈ 1.33 µM) | 3.12 (≈ 5.34 µM) | 12.5 (≈ 21.4 µM) | 3.12 (≈ 5.34 µM) |  | 3.12 (≈ 5.34 µM) | 3.12 (≈ 5.34 µM) | 0.78 (≈ 1.33 µM)
O=C(O)c1ccc(-n2cc(CNc3cc(F)c(C(F)(F)F)cc3F)c(-c3ccc(C(F)(F)F)cc3)n2)cc1 | 0.78 (≈ 1.44 µM) | 0.78 µg/mL (≈ 1.44 µM) | 0.78 (≈ 1.44 µM) |  | 0.78 (≈ 1.44 µM) | 1.56 µg/mL (≈ 2.88 µM) | 0.78 (≈ 1.44 µM) | 0.78 (≈ 1.44 µM) | 0.78 (≈ 1.44 µM)
O=C(O)c1ccc(-n2cc(CNc3ccc(F)c(F)c3)c(-c3ccc(C(F)(F)F)cc3)n2)cc1 | 1.56 (≈ 3.3 µM) | 3.12 µg/mL (≈ 6.59 µM) | 1.56 (≈ 3.3 µM) | 6.25 (≈ 13.2 µM) | 0.78 (≈ 1.65 µM) | 12.5 µg/mL (≈ 26.4 µM) | 1.56 (≈ 3.3 µM) |  | 1.56 (≈ 3.3 µM)
O=C(O)c1ccc(-n2cc(CNc3ccc(Br)c(Cl)c3F)c(-c3ccc(C(F)(F)F)cc3)n2)cc1 |  |  |  |  |  | 0.78 µg/mL (≈ 1.37 µM) |  |  | 
